# Experimental data gathered from unrelated publications.
# Target: Casein kinase I isoform delta (CSNK1D, Homo sapiens, UniProt P48730)
SMILES,assay,setting,endpoint,result
COc1cc(Nc2cnc(C#N)c(O[C@H](C)CN(C)C)n2)ncc1-c1cnn(C)c1,"enzyme activity, inhibitor, radiometric",10 µM,remaining activity,22%
CN([C@@H]1CCc2c(CC(=O)O)c3cc(S(C)(=O)=O)ccc3n2C1)S(=O)(=O)c1ccc(F)cc1,"cell-free assay, competition with immobilised ligand",1 µM,remaining binding,100%
CNc1cccc2cc(C(=O)Nc3ccc(C(=O)O)cc3)c(=O)[nH]c12,"enzyme activity, inhibitor",10 µM,inhibition,25%
CCN(CC)c1ccc(C2=NNC(=O)CC2C)cc1[N+](=O)[O-] (centres unmarked),"enzyme activity, inhibitor",10 µM,remaining activity,109%
N#CCCc1ccc2c(c1)-c1[nH]c3ccc([N+](=O)[O-])cc3c1CC(=O)N2,cell-free assay,0.5 µM,remaining signal,97.4%
Cc1cc(-n2nc(Cc3cc(F)cc(C(F)(F)F)c3)nc2C)ccc1C(N)=O,"cell-free assay, competition with immobilised ligand",1 µM,remaining binding,100%
CC(C)(O)[C@H]1CC[C@H](Nc2ccc3ncc(-c4cccc(C(F)(F)F)c4)n3n2)CC1,"enzyme activity, inhibitor",1 µM,remaining activity,84.2%
O=C(Cc1cccc(Cl)c1)Nc1nc2ccccc2s1,cell-free assay,10 µM,inhibition,> 60%
FC(F)(F)Oc1cccc(-c2cnc3ccc(-c4ccncc4)nn23)c1,"enzyme activity, inhibitor, radiometric",5 µM,activity vs control,97%
O=C1NC(=O)c2cc(Nc3ccc(F)cc3)c(Nc3ccc(F)cc3)cc21,cell-free assay,0.5 µM,remaining signal,109%
Cc1cnc(NC2CCOCC2)nc1-n1cnc(C(=O)NC(CN)c2cc(F)cc(Cl)c2)c1 (centres unmarked),"enzyme activity, inhibitor, radiometric",1 µM,remaining activity,53%
CO[C@@H](C)c1c(Nc2ccc([C@H](N(C)C(=O)C3CCS(=O)(=O)CC3)C(F)(F)F)cc2)cnc2cc(Cl)nn12,"cell-free assay, competition with immobilised ligand",1 µM,remaining binding,88%
O=C(Nc1cnn(-c2csc(C(=O)NC3COC3)c2)c1)Nc1c(F)cccc1Cl,"enzyme activity, inhibitor",5 µM,remaining activity,117%
CO[C@H]1CC[C@H](CNc2ccc(S(=O)(=O)NC(=O)c3ccc(N4CCN(CC5=C(c6ccc(Cl)cc6)CC(C)(C)CC5)CC4)cc3Oc3cnc4[nH]ccc4c3)cc2[N+](=O)[O-])CC1,"cell-free assay, competition with immobilised ligand",1 µM,remaining binding,93%
Nc1ncnc2occ(-c3ccc(NC(=O)Nc4cc(C(F)(F)F)ccc4F)cc3)c12,"cell-free assay, inhibitor",20 µM,remaining signal,3.9%
CS(=O)(=O)N1CCCC(NC(=O)[C@H](CCC2CCCCC2)NC(=O)c2ccc(CNC(=O)c3cnc4ccccn34)cc2)C1 (some centres unmarked),"cell-free assay, competition with immobilised ligand",0.1 µM,remaining binding,84%
COc1cc(/C=C/C(=O)CC(=O)/C=C/c2ccc(O)c(OC)c2)ccc1O,"enzyme activity, inhibitor",1 µM,activity vs control,105%
